CHO parental Ca: counter-screen for OX1R antagonists: effect in parental CHO cells. parental CHO-K1, ATP-induced calcium, Fluo-8 fluorescence. inhibition, % at 5.6 µM. 330,000 compounds, 0.63% hits. AID 463079;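 active means inhibition above that plate's mean sample inhibition plus 3 SD, cut at about 26% in these data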
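Assay system: untransfected parental CHO cell line. Also added: ATP agonist challenge. Dosing: one dose, 5.6 µM nominal. Measured by: Fluo-8 fluorescence. Read-out: % inhibition. Benchmarks: ATP wells versus no-ATP DMSO wells. Repeats: no replicates.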
OX1R antag-1: antagonists of human orexin 1 receptor; 330,000 compounds, 0.43% hits; AID 434989; CHO/OX1R cells, Fluo-8 calcium fluorescence, orexin A; inhibition, % at 5 µM; O43613;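 active means inhibition above its plate's threshold, mean inhibition of all tested compounds on the plate plus 3 SD, cut at about 37% in these data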
EP2 mod: modulates human prostaglandin E2 receptor EP2 signaling. induction, % at 25 µM. 260,000 compounds, 0.83% hits. AID 940. EP2-expressing cells, cAMP HTRF FRET, PGE2 co-stimulation;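 active means compounds whose cAMP rise, as percent of the full-agonist control response, exceeds 60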;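 further: rat C6 glioma line stably carrying human EP2 under a CMV promoter; the protocol text gives 20 µM as final concentration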
OX1R antag-2: blocks the human orexin 1 receptor; AID 485270; inhibition, % at 6.6 µM; 330,000 compounds, 1.8% hits; OX1R-expressing cells, FRET antagonist read-out; in the data active means inhibition mostly above about 38%, no sharp cut-off; inactive means mostly below about 40%
GPR7 antag: antagonists of human GPR7 (neuropeptides B/W receptor 1) | P48145 | GPR7-expressing cells, fluorescence antagonist assay | inhibition, % at 4.4 µM | 290,000 compounds, 1.1% hits; in the data active means inhibition above about 16%, passing the limit was not always enough;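 further: cells stimulated with the agonist NPW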
Target sequence (P48145 whole entry, looked up): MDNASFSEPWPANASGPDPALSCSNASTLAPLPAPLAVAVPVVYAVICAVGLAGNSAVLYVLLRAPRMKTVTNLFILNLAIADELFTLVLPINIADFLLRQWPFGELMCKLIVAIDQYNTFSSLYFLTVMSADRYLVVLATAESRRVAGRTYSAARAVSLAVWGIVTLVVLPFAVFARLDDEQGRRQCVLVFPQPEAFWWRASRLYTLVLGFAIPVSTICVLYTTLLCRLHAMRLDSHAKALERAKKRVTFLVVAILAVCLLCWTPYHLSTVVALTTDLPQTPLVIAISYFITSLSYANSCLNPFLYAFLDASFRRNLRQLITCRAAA
PGE2 EP2 inh: EP2 receptor (human) inhibition; P43116; C6 glioma cells expressing human EP2, cAMP TR-FRET; cells stimulated with saturating PGE2; inhibition, % at 25 µM; 260,000 compounds, 0.52% hits; AID 1422;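 active means percent inhibition above 40 after rounding to a whole number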;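 further: rat C6 glioma host cells with rolipram phosphodiesterase inhibitor present; the protocol text gives 20 µM as final concentration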
Numbers stand for hits; – = inactive; · = no result shown. Hits are enriched below; roughly 3.7% of the tested compounds scored in any of these assays.

SMILES	CHO parental Ca	OX1R antag-1	EP2 mod	OX1R antag-2	GPR7 antag	PGE2 EP2 inh
CCN(CC(=O)Nc1ccc(OC)cc1)C(=O)CCc1nc2ccccc2c(=O)[nH]1	–	–	·	–	·	·
CCC(C)NC(=O)Cn1c(=O)n(CCCC(=O)NCc2ccccc2Cl)c(=O)c2ccccc21 (stereo unspecified)	–	–	–	–	–	–
O=C1NC[C@H](c2ccccc2)OC(=O)[C@@H](Cc2ccc(F)cc2)C/C=C\C[C@H]1CC(=O)N(CCO)Cc1ccccc1	–	–	·	56	·	·
CCOc1ccc(-c2cc(C(=O)Nc3ccc4c(c3)OCCO4)c3ccccc3n2)cc1	–	–	–	–	–	–
COc1ccc(CCNC(=O)c2ccccc2NC(=O)C2=C(C)OCCS2)c(OC)c1	–	–	·	64.0	–	·
COc1ccc(OC)c(NC(=O)c2ccc(-c3csc(C)n3)cc2)c1	–	–	·	51	–	·
CCOC(=O)CC(=O)CSc1nc2cc(C)cc(C)c2cc1CC	·	·	–	·	·	–
Cc1sc(-n2c(C)ccc2C)c(C#N)c1C	–	–	–	–	–	–
O=C(Cc1ccc(Cl)cc1Cl)Nc1ccncc1Cl	30.6	–	·	–	–	·
CCCNC(=O)c1ccc2snnc2c1	–	–	–	–	–	–
O=C(C1=C(O)C(=O)N(CCc2ccccc2)C1c1ccncc1)c1cc2ccccc2o1 (stereo unspecified)	–	–	–	–	–	–
CC(Cl)C(=O)NNc1cccc(Cl)n1 (stereo unspecified)	–	–	–	–	–	–
O=S(=O)(c1ccccc1F)N1CCN(c2nc(-c3cccnc3)nc3ccccc23)CC1	–	–	·	–	·	·
CC1=NN(C(=O)c2ccc(Cn3nc(C)c([N+](=O)[O-])c3C)o2)C(O)(C(F)(F)F)C1 (stereo unspecified)	–	–	–	–	–	–
CCOC(=O)c1c(N)nn(C(=O)C(C)C)c1-c1ccccc1	–	–	63	–	–	–
CCCc1cc(C(=O)Nc2ccc(C(C)=O)cc2)no1	28	–	–	–	–	–
Cc1cccc(NC(=O)C2CCCN(S(=O)(=O)c3cccc4cccnc34)C2)c1 (stereo unspecified)	–	–	–	53.6	–	–
c1ccc2c(c1)COC1(CCCCC1)N2	·	·	–	·	·	–
S=c1nc[nH]c2c1cnn2-c1ccccc1	–	–	71.0	–	–	–
COc1ccc2[nH]c(C(=O)O)c(NS(=O)(=O)c3ccc(Cl)s3)c2c1	–	–	–	–	–	–
O=C1c2ccccc2S(=O)(=O)c2cc(N3CCOCC3)ccc21	–	–	·	56.0	·	–
CCOC(=O)CSc1nc2ccc(NC(=O)CSc3nnnn3Cc3ccccc3)cc2s1	–	–	–	–	–	–
CC(C)(C)c1cc[n+](-c2[nH]c(=O)sc2/C=N/N=C(\[O-])c2cccnc2)cc1	–	–	·	58.1	–	·
CCCCCCCCn1cnc2c(N)c(C)c(C)cc21	–	–	62	–	–	–
O=C1c2cccc(OCC(=O)N3CCCc4ccccc43)c2CCN1Cc1ccccc1	–	–	–	–	22	–
SMILES	CHO parental Ca	OX1R antag-1	EP2 mod	OX1R antag-2	GPR7 antag	PGE2 EP2 inh
CCn1cc(C(=O)N2CCN(c3cccc(C)c3C)CC2)c(=O)c2ccc(C)nc21	–	–	–	–	–	–
N#CC1(NC(=O)COC(=O)c2cc([N+](=O)[O-])ccc2N2CCOCC2)CCCCC1	–	–	·	52	·	·
COc1nc(Cc2ccc(Cl)cc2)nc2ccccc12	–	–	–	–	–	–
O=S(=O)(c1ccc(-n2cnnn2)cc1)N1CCC(N2CCCCC2)CC1	–	–	–	–	–	–
Cc1ccc(C2CC2C(=O)NNC(=S)Nc2ccc(Cl)cc2)cc1 (stereo unspecified)	–	–	–	–	–	–
COc1ccc(OC)c(CCNC(=O)CCC(=O)N2CCOc3ccc(C)cc32)c1	–	–	·	39	–	·
O=C(NCCCn1ccnc1)c1cc(-c2ccc(Cl)cc2)nc2ccccc12	–	–	–	–	–	–
CN(C(=O)c1ccncc1)c1ccccc1	–	–	–	–	–	–
COc1ccc(C)cc1N/C(N)=N/c1nc(C)cc(C)n1	–	–	–	–	–	–
N#C[C@H](c1ccccc1)N1CCCN([C@@H](C#N)c2ccccc2)C1c1ccccc1O (stereo partly specified)	·	·	–	·	·	43
CC1(C)Cc2c(sc(NC(=O)c3ccc(C(=O)c4ccccc4)cc3)c2C(N)=O)C(C)(C)N1	29	–	·	–	–	·
O=c1ccc2c(-c3ccccc3)c3ccc(O)cc3oc-2c1	101.4	106.6	·	–	–	·
CC1CCc2nc(NC(=O)C3COc4ccccc4O3)sc2C1 (stereo unspecified)	–	–	–	39	–	–
C=CCNC(=O)c1ccccc1NC(=O)C1CCN(S(=O)(=O)c2ccc(SC)cc2)CC1	–	–	·	–	–	·
CCN(CC)C(=O)CSc1nnc2c3cc(Br)ccc3n(C)c2n1	·	·	–	·	·	–
C#CCOCCOCCOCCNc1nc(N2CCN(C(=O)[C@H](CCC(=O)O)n3cc(C(N)CC(C)C)nn3)CC2)nc(N2CCN(C(=O)[C@H](Cc3cc4ccccc4[nH]3)n3cc(C(N)[C@H](C)CC)nn3)CC2)n1 (stereo partly specified)	–	–	–	–	–	·
CCCCc1nc2ccccc2c(NC(=O)CN(CC)CC)c1CCC	–	–	–	–	–	–
CCn1c(Cl)c(C=O)s/c1=N\S(=O)(=O)c1ccccc1	–	–	–	–	45	–
CCN1CCN(c2ccc(NC(=O)c3ccc([N+](=O)[O-])o3)cc2)CC1	·	·	–	·	·	95.1
COc1cccc(-c2ccc3nnc(SCC(=O)N4CCOCC4)n3n2)c1	–	–	·	51	·	·
CC(C)(C)NS(=O)(=O)c1ccc(CCC(=O)Nc2cc(Cl)ccc2Oc2ccccc2)cc1	43.5	65.1	–	81.1	–	–
COCc1cc(N2CCOCC2)nc(-c2ccccc2)n1	–	–	–	–	–	–
Cc1ccc(C)c(-n2sc3ccc(F)cc3c2=O)c1	45	–	·	–	·	·
COC(=O)/C(C#N)=C/c1c[nH]c2ccccc12	–	–	–	–	–	–
COc1ccccc1C(=O)NC(=S)/C=C1/N(C)c2ccccc2C1(C)C	49.1	48.4	–	–	–	–
O=C1ON=C(c2ccccc2)/C1=C/c1ccco1	–	–	–	–	–	95.8
O=C(COc1ncnc2cc([N+](=O)[O-])ccc12)NC(=O)NC1CCCCC1	–	–	–	–	–	–

Screens: PubChem BioAssay, several laboratories
